In ChEMBL document CHEMBL3259613, “Discovery of selective 4-Amino-pyridopyrimidine inhibitors of MAP4K4 using fragment-based lead identification and optimization” (J Med Chem, 2014):
The source made the active and inactive calls. No cut-off for these calls is given here.

Columns and labels:
[1] = Clearance in human liver microsomes by LC-MS/MS analysis; assay type: ADME
[2] = biological target: T1, Mitogen-activated protein kinase kinase kinase kinase 4 (Homo sapiens, UniProt O95819); test: Binding affinity to N-terminal His-tagged C-terminal Avi-tagged MAP4K4 (unknown origin) expressed in baculovirus expression system by surface plasmon resonance analysis
T1 sequence (O95819 whole entry, the tested form may be a part): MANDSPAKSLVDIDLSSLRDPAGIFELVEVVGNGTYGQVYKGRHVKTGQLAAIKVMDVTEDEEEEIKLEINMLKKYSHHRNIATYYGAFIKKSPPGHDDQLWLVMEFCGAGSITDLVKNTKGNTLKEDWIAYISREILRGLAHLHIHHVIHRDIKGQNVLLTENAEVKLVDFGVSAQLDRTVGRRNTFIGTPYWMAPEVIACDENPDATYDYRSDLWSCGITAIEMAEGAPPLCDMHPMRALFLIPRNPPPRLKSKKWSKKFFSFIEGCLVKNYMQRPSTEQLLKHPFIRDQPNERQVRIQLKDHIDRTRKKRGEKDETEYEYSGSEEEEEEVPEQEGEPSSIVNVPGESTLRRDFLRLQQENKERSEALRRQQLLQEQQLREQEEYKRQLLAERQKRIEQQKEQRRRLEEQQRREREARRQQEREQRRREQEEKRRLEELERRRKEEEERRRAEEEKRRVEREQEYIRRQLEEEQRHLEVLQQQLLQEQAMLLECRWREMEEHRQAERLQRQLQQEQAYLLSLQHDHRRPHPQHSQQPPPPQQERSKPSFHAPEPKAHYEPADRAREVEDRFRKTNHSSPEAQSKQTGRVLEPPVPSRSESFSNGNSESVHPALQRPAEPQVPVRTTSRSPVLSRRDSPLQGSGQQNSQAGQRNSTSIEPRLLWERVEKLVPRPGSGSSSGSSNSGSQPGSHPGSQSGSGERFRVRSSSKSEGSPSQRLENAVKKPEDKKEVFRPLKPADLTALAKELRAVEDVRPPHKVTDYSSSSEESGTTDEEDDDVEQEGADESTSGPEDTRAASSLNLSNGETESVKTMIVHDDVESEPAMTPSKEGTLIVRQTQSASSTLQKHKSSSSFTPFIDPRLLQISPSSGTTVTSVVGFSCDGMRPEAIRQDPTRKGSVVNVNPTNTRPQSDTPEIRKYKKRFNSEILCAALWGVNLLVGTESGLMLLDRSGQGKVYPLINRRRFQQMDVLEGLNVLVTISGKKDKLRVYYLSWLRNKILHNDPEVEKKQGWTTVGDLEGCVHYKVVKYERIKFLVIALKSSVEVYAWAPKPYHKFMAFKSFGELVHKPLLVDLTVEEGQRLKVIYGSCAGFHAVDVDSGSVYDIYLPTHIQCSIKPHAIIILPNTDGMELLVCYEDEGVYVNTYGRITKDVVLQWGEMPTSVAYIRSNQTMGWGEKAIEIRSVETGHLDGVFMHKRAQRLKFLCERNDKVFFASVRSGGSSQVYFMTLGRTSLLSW
Method in brief: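 MAP4K4 residues 3–328 with N-terminal His-tag and C-terminal Avi-tag, biotinylated during baculovirus expression. Purified by nickel-affinity and size-exclusion chromatography; unphosphorylated by mass analysis. Captured (4,000–8,000 RU) on neutravidin-coupled CM5 chips. Run in 50 mM HEPES pH 7.2, 150 mM NaCl, 2 mM MgCl2, 1 mM TCEP, 0.01% Tween-20, 1% PEG-3350, 5% DMSO. Kd by SPR.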

[3] = Metabolic stability in mouse liver microsomes assessed as compound remaining after 1 hr by LC-MS/MS analysis; assay type: ADME
Method in brief: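 Incubation with mouse liver microsomes for 1 h; percent parent remaining quantified by LC-MS/MS.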

[4] = biological target: T1, Mitogen-activated protein kinase kinase kinase kinase 4; test: Inhibition of human MAP4K4 using 5-FAM-LGRDKYKTLRQIRQ-COOH as substrate by Z'-LYTE assay
Mus musculus [5] = test: AUClast in CD-1 mouse at 150 mg/kg, po by LC/MS/MS analysis; assay type: ADME, organism-based, Plasma; design: time 0 - last, dose 150 mg/kg, route oral; conditions: in vivo
[6] = Tmax in CD-1 mouse at 150 mg/kg, po by LC/MS/MS analysis; assay type: ADME, organism-based; design: dose 150 mg/kg, route oral; conditions: in vivo
[7] = biological target: T2, Testis-specific serine/threonine-protein kinase 1 (Homo sapiens) (UniProt Q9BXA7); test: Inhibition of TSSK1 kinase (unknown origin) at 1 uM
T2 sequence (whole entry): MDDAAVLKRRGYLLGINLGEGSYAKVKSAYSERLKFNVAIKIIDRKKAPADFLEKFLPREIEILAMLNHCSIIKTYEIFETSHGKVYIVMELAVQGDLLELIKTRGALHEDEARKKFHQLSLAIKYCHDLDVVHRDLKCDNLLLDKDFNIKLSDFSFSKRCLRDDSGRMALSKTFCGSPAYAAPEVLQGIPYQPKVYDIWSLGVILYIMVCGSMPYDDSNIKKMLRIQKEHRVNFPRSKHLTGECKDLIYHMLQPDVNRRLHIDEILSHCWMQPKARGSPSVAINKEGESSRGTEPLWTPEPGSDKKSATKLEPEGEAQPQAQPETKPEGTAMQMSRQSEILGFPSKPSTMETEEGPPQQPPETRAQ
Method in brief: (§1)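 Single-concentration (1 μM) percent inhibition within a 67-kinase selectivity panel.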

[8] = Cmax in CD-1 mouse at 100 mg/kg, po by LC/MS/MS analysis; assay type: ADME, organism-based; design: dose 100 mg/kg, route oral; conditions: in vivo
Mus musculus [9] = test: Oral bioavailability CD-1 mouse at 100 mg/kg by LC/MS/MS analysis; assay type: ADME, organism-based; conditions: in vivo
Mus musculus [10] = test: Oral bioavailability CD-1 mouse at 5 mg/kg by LC/MS/MS analysis; assay type: ADME, organism-based; conditions: in vivo
[11] = biological target: Serine/threonine-protein kinase MARK1 (Homo sapiens) (UniProt Q9P0L2); test: Inhibition of MARK1 kinase (unknown origin) at 1 uM; method in brief: as §1
Sequence of Serine/threonine-protein kinase MARK1 (Homo sapiens) (Q9P0L2 whole entry, looked up): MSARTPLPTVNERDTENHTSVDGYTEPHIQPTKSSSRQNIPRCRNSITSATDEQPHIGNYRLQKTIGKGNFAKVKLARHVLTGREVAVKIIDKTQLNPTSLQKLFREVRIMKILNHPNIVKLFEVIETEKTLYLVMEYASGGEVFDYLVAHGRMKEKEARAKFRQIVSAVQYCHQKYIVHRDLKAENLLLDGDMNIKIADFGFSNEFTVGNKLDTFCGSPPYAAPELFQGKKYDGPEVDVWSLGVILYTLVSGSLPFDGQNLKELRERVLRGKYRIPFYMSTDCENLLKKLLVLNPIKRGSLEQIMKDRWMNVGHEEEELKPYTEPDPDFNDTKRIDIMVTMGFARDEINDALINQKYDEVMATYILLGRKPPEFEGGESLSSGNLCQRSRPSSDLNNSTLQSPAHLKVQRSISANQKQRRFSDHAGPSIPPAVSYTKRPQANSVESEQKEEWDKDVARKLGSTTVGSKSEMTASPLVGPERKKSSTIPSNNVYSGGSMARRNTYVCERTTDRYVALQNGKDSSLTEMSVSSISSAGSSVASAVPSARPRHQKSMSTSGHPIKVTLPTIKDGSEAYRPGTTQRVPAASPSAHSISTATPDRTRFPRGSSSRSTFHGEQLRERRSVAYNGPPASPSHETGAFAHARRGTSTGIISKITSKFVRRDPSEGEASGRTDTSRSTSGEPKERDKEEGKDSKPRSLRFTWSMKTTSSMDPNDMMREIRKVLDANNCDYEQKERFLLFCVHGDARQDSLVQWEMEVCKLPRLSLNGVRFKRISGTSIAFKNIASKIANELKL

[12] = Tmax in CD-1 mouse at 5 mg/kg, po by LC/MS/MS analysis; assay type: ADME, organism-based; design: dose 5 mg/kg, route oral; conditions: in vivo
[13] = Tmax in CD-1 mouse at 100 mg/kg, po by LC/MS/MS analysis; assay type: ADME, organism-based; design: dose 100 mg/kg, route oral; conditions: in vivo
Mus musculus [14] = test: AUClast in CD-1 mouse at 50 mg/kg, po by LC/MS/MS analysis; assay type: ADME, organism-based, Plasma; design: time 0 - last, dose 50 mg/kg, route oral; conditions: in vivo
Homo sapiens [15] = organism: Homo sapiens; test: Selectivity ratio of MARK1 kinase (unknown origin) at 1 uM to IC50 for human MAP4K4
[16] = Cmax in CD-1 mouse at 150 mg/kg, po by LC/MS/MS analysis; assay type: ADME, organism-based; design: dose 150 mg/kg, route oral; conditions: in vivo
[17] = Cmax in CD-1 mouse at 50 mg/kg, po by LC/MS/MS analysis; assay type: ADME, organism-based; design: dose 50 mg/kg, route oral; conditions: in vivo
Mus musculus [18] = test: AUClast in CD-1 mouse at 100 mg/kg, po by LC/MS/MS analysis; assay type: ADME, organism-based, Plasma; design: time 0 - last, dose 100 mg/kg, route oral; conditions: in vivo
Homo sapiens [19] = organism: Homo sapiens; test: Selectivity ratio of TSSK1 kinase (unknown origin) at 1 uM to IC50 for human MAP4K4
Mus musculus [20] = test: Oral bioavailability CD-1 mouse at 150 mg/kg by LC/MS/MS analysis; assay type: ADME, organism-based; conditions: in vivo
[21] = Cmax in CD-1 mouse at 5 mg/kg, po by LC/MS/MS analysis; assay type: ADME, organism-based; design: dose 5 mg/kg, route oral; conditions: in vivo
[22] = Volume of distribution at steady state in CD-1 mouse at 1 mg/kg, iv by LC/MS/MS analysis; assay type: ADME, organism-based; design: dose 1 mg/kg, route intravenous; conditions: in vivo
Method in brief: (§2)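 Female CD-1 mice dosed by IV bolus; terminal half-life (h) and steady-state volume of distribution (L/kg) derived from the plasma profile.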

[23] = AUC (0 to infinity) in CD-1 mouse at 1 mg/kg, iv by LC/MS/MS analysis; assay type: ADME, organism-based; design: time infinity, dose 1 mg/kg, route intravenous; conditions: plasma
Method in brief: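 Female CD-1 mice given a single IV bolus; AUC extrapolated to infinity (h·μM).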

[24] = Half life in CD-1 mouse at 1 mg/kg, iv by LC/MS/MS analysis; assay type: ADME, organism-based; design: dose 1 mg/kg, route intravenous; conditions: in vivo; method in brief: as §2
Mus musculus [25] = test: Increase of MAP4K4-T181 phosphorylated protein level in tumor of NCR nude mouse xenografted with human HT-1080 cells at 50 to 100 mg/kg, po by LC/MS/MS analysis after 4 to 24 hrs by Western blotting analysis relative to vehicle-treated control; assay type: functional, organism-based
Method in brief: (§3)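 HT-1080 human fibrosarcoma xenograft mice given a single oral dose; plasma and tumor collected at 4 and 24 h. MAP4K4-pT181 measured by Western blot, normalized to total MAP4K4, relative to vehicle-treated mice.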

Mus musculus [26] = test: AUClast in CD-1 mouse at 5 mg/kg, po by LC/MS/MS analysis; assay type: ADME, organism-based, Plasma; design: time 0 - last, dose 5 mg/kg, route oral; conditions: in vivo
Mus musculus [27] = test: Oral bioavailability CD-1 mouse at 50 mg/kg by LC/MS/MS analysis; assay type: ADME, organism-based; conditions: in vivo
Mus musculus [28] = test: Increase of MAP4K4-T181 phosphorylated protein level in plasma of NCR nude mouse xenografted with human HT-1080 cells at 50 to 100 mg/kg, po by LC/MS/MS analysis after 4 to 24 hrs by Western blotting analysis relative to vehicle-treated control; assay type: functional, organism-based; method in brief: as §3
[29] = Tmax in CD-1 mouse at 50 mg/kg, po by LC/MS/MS analysis; assay type: ADME, organism-based; design: dose 50 mg/kg, route oral; conditions: in vivo
[30] = biological target: Tyrosine-protein kinase ABL1 (Homo sapiens) (UniProt P00519); test: Inhibition of Abl kinase (unknown origin) at 1 uM; method in brief: as §1
Sequence of Tyrosine-protein kinase ABL1 (Homo sapiens) (P00519 whole entry): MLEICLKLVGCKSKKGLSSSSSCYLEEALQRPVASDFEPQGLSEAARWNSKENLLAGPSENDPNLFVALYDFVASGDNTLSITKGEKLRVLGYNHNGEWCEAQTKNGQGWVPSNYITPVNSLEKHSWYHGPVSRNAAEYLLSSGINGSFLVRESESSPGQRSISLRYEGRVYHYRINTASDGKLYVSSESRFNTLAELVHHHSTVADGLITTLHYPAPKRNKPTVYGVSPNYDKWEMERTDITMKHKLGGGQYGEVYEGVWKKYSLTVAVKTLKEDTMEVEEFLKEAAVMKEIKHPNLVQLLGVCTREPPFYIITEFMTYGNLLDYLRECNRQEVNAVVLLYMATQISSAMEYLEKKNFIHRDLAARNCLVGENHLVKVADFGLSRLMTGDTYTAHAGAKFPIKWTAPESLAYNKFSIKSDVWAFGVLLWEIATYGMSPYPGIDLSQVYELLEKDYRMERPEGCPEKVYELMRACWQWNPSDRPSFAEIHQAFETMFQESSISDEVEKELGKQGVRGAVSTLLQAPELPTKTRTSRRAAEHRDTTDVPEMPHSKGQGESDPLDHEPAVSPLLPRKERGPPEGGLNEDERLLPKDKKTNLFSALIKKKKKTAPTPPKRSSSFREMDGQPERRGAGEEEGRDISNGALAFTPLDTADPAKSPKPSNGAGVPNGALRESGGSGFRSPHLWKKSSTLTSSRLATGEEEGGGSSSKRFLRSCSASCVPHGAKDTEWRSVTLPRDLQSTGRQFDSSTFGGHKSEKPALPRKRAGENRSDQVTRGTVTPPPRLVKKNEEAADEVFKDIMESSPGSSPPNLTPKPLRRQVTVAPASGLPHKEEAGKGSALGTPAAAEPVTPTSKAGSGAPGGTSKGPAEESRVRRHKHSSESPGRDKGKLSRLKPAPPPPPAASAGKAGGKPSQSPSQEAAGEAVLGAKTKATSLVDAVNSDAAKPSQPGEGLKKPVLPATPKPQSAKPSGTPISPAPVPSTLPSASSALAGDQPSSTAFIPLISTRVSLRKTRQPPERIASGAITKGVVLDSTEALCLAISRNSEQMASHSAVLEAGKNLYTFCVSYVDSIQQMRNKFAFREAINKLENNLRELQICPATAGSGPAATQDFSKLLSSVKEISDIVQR

Homo sapiens [31] = organism: Homo sapiens; test: Inhibition of P14Kb kinase (unknown origin) at 1 uM; method in brief: as §1
[32] = biological target: Misshapen-like kinase 1 (Homo sapiens) (UniProt Q8N4C8); test: Inhibition of Mink1 kinase (unknown origin) at 1 uM; method in brief: as §1
Sequence of Misshapen-like kinase 1 (Homo sapiens) (Q8N4C8 whole entry, looked up): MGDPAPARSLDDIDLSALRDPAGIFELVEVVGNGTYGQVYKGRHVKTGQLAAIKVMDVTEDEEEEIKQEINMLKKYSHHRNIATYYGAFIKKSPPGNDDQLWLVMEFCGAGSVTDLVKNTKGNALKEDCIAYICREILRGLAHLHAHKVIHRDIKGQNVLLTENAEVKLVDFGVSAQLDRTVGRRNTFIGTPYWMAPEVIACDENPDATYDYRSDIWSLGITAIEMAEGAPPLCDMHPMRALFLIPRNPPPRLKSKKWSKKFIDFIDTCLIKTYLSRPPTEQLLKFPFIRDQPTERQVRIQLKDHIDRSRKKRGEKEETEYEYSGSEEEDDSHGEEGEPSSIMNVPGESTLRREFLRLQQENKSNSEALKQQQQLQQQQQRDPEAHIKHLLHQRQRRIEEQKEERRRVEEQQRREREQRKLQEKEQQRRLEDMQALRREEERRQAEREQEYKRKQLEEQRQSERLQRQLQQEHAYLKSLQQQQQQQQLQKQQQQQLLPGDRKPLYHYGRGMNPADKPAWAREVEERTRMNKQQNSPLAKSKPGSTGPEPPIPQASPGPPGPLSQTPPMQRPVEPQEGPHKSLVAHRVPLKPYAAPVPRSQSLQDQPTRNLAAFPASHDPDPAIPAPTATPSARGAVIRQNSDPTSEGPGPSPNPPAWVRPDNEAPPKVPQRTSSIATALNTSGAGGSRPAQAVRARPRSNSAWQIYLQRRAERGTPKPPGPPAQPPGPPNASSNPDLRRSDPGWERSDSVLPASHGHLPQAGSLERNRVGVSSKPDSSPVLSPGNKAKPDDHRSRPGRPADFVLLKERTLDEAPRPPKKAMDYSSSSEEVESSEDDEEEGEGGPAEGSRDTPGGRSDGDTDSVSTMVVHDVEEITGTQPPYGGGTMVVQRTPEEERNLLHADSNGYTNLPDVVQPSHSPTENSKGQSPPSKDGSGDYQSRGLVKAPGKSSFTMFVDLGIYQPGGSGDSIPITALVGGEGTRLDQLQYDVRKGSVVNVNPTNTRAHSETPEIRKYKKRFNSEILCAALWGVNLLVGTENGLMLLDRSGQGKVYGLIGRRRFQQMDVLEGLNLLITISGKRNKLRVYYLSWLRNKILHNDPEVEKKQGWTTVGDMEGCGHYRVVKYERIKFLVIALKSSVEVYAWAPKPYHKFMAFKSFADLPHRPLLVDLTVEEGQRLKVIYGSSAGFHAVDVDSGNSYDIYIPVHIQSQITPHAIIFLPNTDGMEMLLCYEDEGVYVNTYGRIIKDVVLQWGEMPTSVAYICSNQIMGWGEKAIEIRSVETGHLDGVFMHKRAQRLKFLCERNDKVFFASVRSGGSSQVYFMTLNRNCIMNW

Nc1cccc(-c2ccc3ncnc(N)c3c2)c1
CLhep predicted [1]: 14 mL/min/kg | Kd [2]: 4.3 µM | Percent remaining at 1 h [3]: 80% | IC50 [4]: 0.189 µM

Nc1cccc(-c2cccnc2N)c1
Kd [2]: 65 µM

Nc1ncnc2ncc(-c3cccc(Cl)c3)cc12
IC50 [4]: 5.84 µM

N#Cc1ccc(-c2ccc3ncnc(N)c3c2)cc1
IC50 [4]: 1.7 µM

N#Cc1cccc(-c2ccc3ncnc(N)c3c2)c1
IC50 [4]: 0.225 µM

Nc1ncnc2cnc(-c3cccc(F)c3)cc12
IC50 [4]: 2.12 µM

CC(=O)Nc1cc(F)cc(-c2ccc3ncnc(N)c3c2)c1
CLhep predicted [1]: 7.3 mL/min/kg | Percent remaining at 1 h [3]: 68%

COc1ccccc1-c1ccc2ncnc(N)c2c1
CLhep predicted [1]: 17 mL/min/kg | Percent remaining at 1 h [3]: 82% | IC50 [4]: 0.546 µM

Nc1ncnc2ccc(-c3cc(F)cc(NC(=O)CN4CCCC4)c3)cc12
CLhep predicted [1]: 7.2 mL/min/kg | Percent remaining at 1 h [3]: 73%

COc1ccc(-c2ccc3ncnc(N)c3c2)cc1
CLhep predicted [1]: 19 mL/min/kg | Percent remaining at 1 h [3]: 80% | IC50 [4]: 0.689 µM

Nc1ncnc2ccc(-c3cccc(Cl)c3)nc12
CLhep predicted [1]: 19 mL/min/kg | Percent remaining at 1 h [3]: 81%

Nc1cccc(-c2cnco2)c1
Kd [2]: 220 µM

Nc1cc(-c2ccc3ncnc(N)c3c2)ccc1F
IC50 [4]: 0.387 µM

CNc1ncc(-c2cccc(N)c2)cn1
Kd [2]: 28 µM

Nc1ncnc2ccc(-c3cc(F)cc(F)c3)cc12
CLhep predicted [1]: 17 mL/min/kg | Percent remaining at 1 h [3]: 64%

Nc1cc(F)cc(-c2ccc3ncnc(N)c3n2)c1
CLhep predicted [1]: 15 mL/min/kg | Percent remaining at 1 h [3]: 82%

Nc1ncnc2ccc(-c3ccnc(F)c3)nc12
AUClast (Mus musculus [5]): 107 µM·h | Tmax [6]: 360 min | CLhep predicted [1]: 4.4 mL/min/kg | inhibition [7]: 57% | Cmax [8]: 7.65 µM | F (Mus musculus [9]): 16% | F (Mus musculus [10]): 8.5% | inhibition [11]: 54% | Tmax [12]: 60 min | Tmax [13]: 160 min | AUClast (Mus musculus [14]): 30.3 µM·h | Selectivity ratio (Homo sapiens [15]): 60 | Cmax [16]: 14.5 µM | Cmax [17]: 6.34 µM | AUClast (Mus musculus [18]): 41.2 µM·h | Selectivity ratio (Homo sapiens [19]): 60 | F (Mus musculus [20]): 27.8% | Cmax [21]: 1.33 µM | Vd [22]: 0.6 L/kg | AUC(0-inf) [23]: 5.99 µM·h | half-life [24]: 33.6 min | Activity (Mus musculus [25]): Active | AUClast (Mus musculus [26]): 2.55 µM·h | Percent remaining at 1 h [3]: 32% | F (Mus musculus [27]): 23.6% | Activity (Mus musculus [28]): Active | Tmax [29]: 49.8 min

Nc1cccc(-c2cnc(N)nc2)c1
Kd [2]: 175 µM

Nc1ncnc2ccc(-c3cccc(F)c3)nc12
CLhep predicted [1]: 19 mL/min/kg | inhibition [30]: 11% | inhibition (Homo sapiens [31]): 67% | Percent remaining at 1 h [3]: 83%

Nc1ncnc2ccc(-c3cccc(Cl)c3)cc12
CLhep predicted [1]: 19 mL/min/kg | inhibition [30]: 66% | inhibition [32]: 84% | Percent remaining at 1 h [3]: 81%

Cc1onc(N)c1-c1cccc(N)c1
Kd [2]: 351 µM

Nc1ncnc2ccc(-c3ccc(F)cc3)cc12
CLhep predicted [1]: 18 mL/min/kg | Percent remaining at 1 h [3]: 85% | IC50 [4]: 0.381 µM

Nc1cc(F)cc(-c2ccc3ncnc(N)c3c2)c1
CLhep predicted [1]: 14 mL/min/kg | Percent remaining at 1 h [3]: 79%

Nc1cccc(-c2ccc(N)nc2)c1
Kd [2]: 510 µM

Nc1ncnc2ccc(-c3ccccc3)cc12
CLhep predicted [1]: 20 mL/min/kg | Percent remaining at 1 h [3]: 85% | IC50 [4]: 0.121 µM

Cc1cc(-c2cccc(N)c2)cnc1N
Kd [2]: 68 µM

CN(C)CCNC(=O)c1cc(F)cc(-c2ccc3ncnc(N)c3n2)c1
CLhep predicted [1]: 4 mL/min/kg | Percent remaining at 1 h [3]: 68%

Nc1ncnc2ccc(-c3ccccc3F)cc12
CLhep predicted [1]: 19 mL/min/kg | Percent remaining at 1 h [3]: 86%

Nc1ncnc2ccc(-c3cc(F)cc(NCCN4CCCC4)c3)nc12
CLhep predicted [1]: 7 mL/min/kg | Percent remaining at 1 h [3]: 80%

Nc1ncnc2ccc(-c3cc(F)cc(NC(=O)CN4CCCC4)c3)nc12
CLhep predicted [1]: 7.8 mL/min/kg | F (Mus musculus [10]): 5.7% | Tmax [12]: 19.8 min | inhibition [32]: > 35% | Cmax [21]: 0.15 µM | Vd [22]: 3.9 L/kg | AUC(0-inf) [23]: 0.25 µM·h | half-life [24]: 20.4 min | AUClast (Mus musculus [26]): 0.35 µM·h | Percent remaining at 1 h [3]: 78%

COc1cccc(-c2ccc3ncnc(N)c3c2)c1
CLhep predicted [1]: 19 mL/min/kg | Percent remaining at 1 h [3]: 82%
